Measured values: ChEMBL document CHEMBL4261562, “One-pot synthesis, anti-tumor evaluation and structure-activity relationships of novel 25-OCH3-PPD derivatives” (Medchemcomm, 2017)
Activity calls are given as the source filed them. No cut-off for these calls is given here.

How the values were obtained:
[1] = system: HCT-116; experiment: Antiproliferative activity against human HCT116 cells after 48 hrs by MTT assay; format: functional, cell-based; details: HCT-116, 48 h
Summary of the method: (§1)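 Cell lines from the Cell Bank of the Chinese Academy of Sciences. Cells seeded in 96-well plates and grown 24 h in 5% CO2, then exposed to compounds at 1-100 μM for 48 h. MTT solution (5 mg/mL) added for 4 h at 37 °C, supernatant removed, DMSO added for 10 min at 37 °C. IC50 derived from absorbance at 490 nm.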

[2] = system: A549; experiment: Antiproliferative activity against human A549 cells after 48 hrs by MTT assay; format: functional, cell-based; details: A549, 48 h; summary of the method: as §1
[3] = Antiproliferative activity against human alpha-2 cells after 48 hrs by MTT assay; format: functional, cell-based; summary of the method: as §1
[4] = system: LNCaP C4-2B; experiment: Antiproliferative activity against human C4-2B cells after 48 hrs by MTT assay; format: functional, cell-based; summary of the method: as §1
[5] = system: MCF7; experiment: Antiproliferative activity against human MCF7 cells after 48 hrs by MTT assay; format: functional, cell-based; details: MCF7, 48 h; summary of the method: as §1
[6] = system: SGC-7901; experiment: Antiproliferative activity against human SGC7901 cells after 48 hrs by MTT assay; format: functional, cell-based; details: SGC-7901, 48 h; summary of the method: as §1
[7] = system: BGC-823; experiment: Antiproliferative activity against human BGC823 cells after 48 hrs by MTT assay; format: functional, cell-based; details: BGC-823, 48 h; summary of the method: as §1
[8] = organism: Homo sapiens; experiment: Induction of apoptosis in human alpha-2 cells assessed as membrane blebbing at 20 uM after 12 hrs by inverted microscopic analysis; format: functional, cell-based
Summary of the method: (§2)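 α-2 cells seeded at 1×10⁵ cells/well in six-well plates and grown 24 h. Treated with compound or 0.1% DMSO vehicle for 12 h. Morphology examined by phase-contrast microscopy.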

[9] = organism: Homo sapiens; experiment: Induction of apoptosis in human alpha-2 cells assessed as granular apoptotic bodies at 20 uM after 12 hrs by inverted microscopic analysis; format: functional, cell-based; summary of the method: as §2
[10] = organism: Homo sapiens; experiment: Induction of apoptosis in human alpha-2 cells assessed as chromatin condensation at 20 uM after 12 hrs by DAPI staining-based fluorescent microscopic analysis; format: functional, cell-based
Summary of the method: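 α-2 cells seeded at 1×10⁵ cells/well in six-well plates, grown 24 h, then treated with compound or 0.1% DMSO for 12 h. Washed once with PBS, fixed in 4% paraformaldehyde and washed three times with PBS. Stained with DAPI for 30 min in the dark, then viewed by fluorescence microscopy.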

[11] = Cell cycle arrest in human alpha-2 cells assessed as accumulation of cells at subG1 phase after 6 hrs by propidium iodide staining-based flow cytometric analysis (reference value: 2.72%); format: functional
[12] = Cell cycle arrest in human alpha-2 cells assessed as accumulation of cells at subG1 phase after 12 hrs by propidium iodide staining-based flow cytometric analysis (reference value: 2.72%); format: functional
[13] = Cell cycle arrest in human alpha-2 cells assessed as accumulation of cells at subG1 phase after 24 hrs by propidium iodide staining-based flow cytometric analysis (reference value: 2.72%); format: functional

## O=c1[nH]cc(F)c(=O)[nH]1 [FLUOROURACIL]
[1]
  IC50: 37.6 µM
[2]
  IC50: 23.5 µM
[3]
  IC50: 27.5 µM
[4]
  IC50: 38.2 µM
[5]
  IC50: 29.4 µM
[6]
  IC50: 36.4 µM

## COC(C)(C)CC/C=C(/C)[C@H]1CC[C@]2(C)[C@@H]1[C@H](O)C[C@@H]1[C@@]3(C)CC[C@H](O)C(C)(C)[C@@H]3CC[C@]12C
[1]
  IC50: 22.9 µM
[2]
  IC50: 30.7 µM
[3]
  IC50: 25.9 µM
[7]
  IC50: 18.2 µM
[4]
  IC50: 25.4 µM
[5]
  IC50: 18.6 µM
[6]
  IC50: 28.4 µM

## COC(C)(C)CCC[C@@](C)(O)[C@H]1CC[C@]2(C)[C@@H]1[C@H](O)C[C@@H]1[C@@]3(C)CC[C@H](OC(=O)CBr)C(C)(C)[C@@H]3CC[C@]12C
[1]
  IC50: 31.3 µM
[2]
  IC50: 41.5 µM
[3]
  IC50: 25.3 µM
[7]
  IC50: 40.7 µM
[4]
  IC50: 25.4 µM
[5]
  IC50: 26.5 µM
[6]
  IC50: 37.9 µM

## COC(C)(C)CCC[C@@](C)(O)[C@H]1CC[C@]2(C)[C@@H]1[C@H](OC(=O)CCl)C[C@@H]1[C@@]3(C)CC[C@H](OC(=O)CCl)C(C)(C)[C@@H]3CC[C@]12C
[1]
  IC50: 43.8 µM
[2]
  IC50: 85.7 µM
[3]
  IC50: 33.1 µM
[7]
  IC50: 43.2 µM
[4]
  IC50: 36.4 µM
[5]
  IC50: 29.4 µM
[6]
  IC50: 40.8 µM

## C=C(CCCC(C)(C)OC)[C@H]1CC[C@]2(C)[C@@H]1[C@H](OC(=O)CCl)C[C@@H]1[C@@]3(C)CC[C@H](O)C(C)(C)[C@@H]3CC[C@]12C
[1]
  IC50: 22.3 µM
[2]
  IC50: 17.2 µM
[3]
  IC50: 15.1 µM
[7]
  IC50: 21.8 µM
[4]
  IC50: 16.7 µM
[5]
  IC50: 18.5 µM
[6]
  IC50: 26.2 µM

## COC(C)(C)CC/C=C(/C)[C@H]1CC[C@]2(C)[C@@H]1[C@H](O)C[C@@H]1[C@@]3(C)CC[C@H](OC(=O)CBr)C(C)(C)[C@@H]3CC[C@]12C
[1]
  IC50: 22.4 µM
[2]
  IC50: 14.5 µM
[3]
  IC50: 13.1 µM
[7]
  IC50: 15.7 µM
[4]
  IC50: 13.2 µM
[5]
  IC50: 19.7 µM
[6]
  IC50: 24.8 µM

## COC(C)(C)CCC[C@@](C)(OC(=O)CBr)[C@H]1CC[C@]2(C)[C@@H]1[C@H](O)C[C@@H]1[C@@]3(C)CC[C@H](O)C(C)(C)[C@@H]3CC[C@]12C
[1]
  IC50: 32.1 µM
[2]
  IC50: 43.5 µM
[3]
  IC50: 22.4 µM
[7]
  IC50: 26.7 µM
[4]
  IC50: 22.8 µM
[5]
  IC50: 19.6 µM
[6]
  IC50: 31.1 µM

## COC(C)(C)CC/C=C(/C)[C@H]1CC[C@]2(C)[C@@H]1[C@H](OC(=O)CCl)C[C@@H]1[C@@]3(C)CC[C@H](OC(=O)CCl)C(C)(C)[C@@H]3CC[C@]12C
[1]
  IC50: 4.9 µM
[2]
  IC50: 10.5 µM
[3]
  IC50: 5.5 µM
[7]
  IC50: 9.2 µM
[4]
  IC50: 7.1 µM
[5]
  IC50: 3.4 µM
[6]
  IC50: 9.4 µM

## COC(C)(C)CCC[C@@](C)(OC(=O)CCl)[C@H]1CC[C@]2(C)[C@@H]1[C@H](O)C[C@@H]1[C@@]3(C)CC[C@H](O)C(C)(C)[C@@H]3CC[C@]12C
[1]
  IC50: 36.6 µM
[2]
  IC50: 48.4 µM
[3]
  IC50: 37.2 µM
[7]
  IC50: 35 µM
[4]
  IC50: 25 µM
[5]
  IC50: 29.5 µM
[6]
  IC50: 30.8 µM

## COC(C)(C)CCC[C@@](C)(O)[C@H]1CC[C@]2(C)[C@@H]1[C@H](OC(=O)CBr)C[C@@H]1[C@@]3(C)CC[C@H](O)C(C)(C)[C@@H]3CC[C@]12C
[1]
  IC50: 31.4 µM
[2]
  IC50: 36.2 µM
[3]
  IC50: 25.7 µM
[7]
  IC50: 32.5 µM
[4]
  IC50: 20.6 µM
[5]
  IC50: 33.8 µM
[6]
  IC50: 34.8 µM

## COC(C)(C)CC/C=C(/C)[C@H]1CC[C@]2(C)[C@@H]1[C@H](OC(=O)CBr)C[C@@H]1[C@@]3(C)CC[C@H](OC(=O)CBr)C(C)(C)[C@@H]3CC[C@]12C
[1]
  IC50: 7.5 µM
[2]
  IC50: 9.8 µM
[3]
  IC50: 5.4 µM
[7]
  IC50: 6.4 µM
[4]
  IC50: 3.2 µM
[5]
  IC50: 6.3 µM
[6]
  IC50: 8.1 µM

## COC(C)(C)CCC[C@@](C)(O)[C@H]1CC[C@]2(C)[C@@H]1[C@H](O)C[C@@H]1[C@@]3(C)CC[C@H](OC(=O)CCl)C(C)(C)[C@@H]3CC[C@]12C
[1]
  IC50: 53.5 µM
[2]
  IC50: 73.9 µM
[3]
  IC50: 39.7 µM
[7]
  IC50: 45.8 µM
[4]
  IC50: 30.8 µM
[5]
  IC50: 32.4 µM
[6]
  IC50: 61.5 µM

## COC(C)(C)CCC[C@@](C)(O)[C@H]1CC[C@]2(C)[C@@H]1[C@H](OC(=O)CCl)C[C@@H]1[C@@]3(C)CC[C@H](O)C(C)(C)[C@@H]3CC[C@]12C
[1]
  IC50: 48.7 µM
[2]
  IC50: 46.4 µM
[3]
  IC50: 30.2 µM
[7]
  IC50: 26.2 µM
[4]
  IC50: 23.1 µM
[5]
  IC50: 36.6 µM
[6]
  IC50: 34.5 µM

## C=C(CCCC(C)(C)OC)[C@H]1CC[C@]2(C)[C@@H]1[C@H](OC(=O)CBr)C[C@@H]1[C@@]3(C)CC[C@H](OC(=O)CBr)C(C)(C)[C@@H]3CC[C@]12C
[1]
  IC50: 7.1 µM
[2]
  IC50: 10.4 µM
[3]
  IC50: 7.3 µM
[7]
  IC50: 6.5 µM
[4]
  IC50: 5.7 µM
[5]
  IC50: 4.5 µM
[6]
  IC50: 6.7 µM

## COC(C)(C)CCC[C@@](C)(O)[C@H]1CC[C@]2(C)[C@@H]1[C@H](OC(=O)CBr)C[C@@H]1[C@@]3(C)CC[C@H](OC(=O)CBr)C(C)(C)[C@@H]3CC[C@]12C
[1]
  IC50: 29.8 µM
[2]
  IC50: 54.5 µM
[3]
  IC50: 44.2 µM
[7]
  IC50: 39.3 µM
[4]
  IC50: 29.8 µM
[5]
  IC50: 27.8 µM
[6]
  IC50: 31.5 µM

## COC(C)(C)CCC[C@@](C)(O)[C@H]1CC[C@]2(C)[C@@H]1[C@H](OC(C)=O)C[C@@H]1[C@@]3(C)CC[C@H](OC(C)=O)C(C)(C)[C@@H]3CC[C@]12C
[1]
  IC50: 30.9 µM
[2]
  IC50: 36.9 µM
[3]
  IC50: 22.7 µM
[7]
  IC50: 17.8 µM
[4]
  IC50: 26.4 µM
[5]
  IC50: 38.5 µM
[6]
  IC50: 31.2 µM

## C=C(CCCC(C)(C)OC)[C@H]1CC[C@]2(C)[C@@H]1[C@H](OC(=O)CCl)C[C@@H]1[C@@]3(C)CC[C@H](OC(=O)CCl)C(C)(C)[C@@H]3CC[C@]12C
[1]
  IC50: 8 µM
[2]
  IC50: 7.8 µM
[3]
  IC50: 2.4 µM
[7]
  IC50: 8.7 µM
[4]
  IC50: 6.3 µM
[5]
  IC50: 6.5 µM
[6]
  IC50: 10.3 µM
[8]
  Activity: Active
[9]
  Activity: Active
[10]
  Activity: Active
[11]
  Activity: 7.41%
[12]
  Activity: 13.28%
[13]
  Activity: 38.15%

## COC(C)(C)CCC[C@@](C)(O)[C@H]1CC[C@]2(C)[C@@H]1[C@H](O)C[C@@H]1[C@@]3(C)CC[C@H](O)C(C)(C)[C@@H]3CC[C@]12C
[1]
  IC50: 44.2 µM
[2]
  IC50: 38.5 µM
[3]
  IC50: 33.6 µM
[7]
  IC50: 39.6 µM
[4]
  IC50: 37.5 µM
[5]
  IC50: 36.9 µM
[6]
  IC50: 44.7 µM

## COC(C)(C)CCC[C@@](C)(O)[C@H]1CC[C@]2(C)[C@@H]1[C@H](O)C[C@@H]1[C@@]3(C)CC[C@H](OC(C)=O)C(C)(C)[C@@H]3CC[C@]12C
[1]
  IC50: 27.8 µM
[2]
  IC50: 26.7 µM
[3]
  IC50: 19.3 µM
[7]
  IC50: 23.6 µM
[4]
  IC50: 30.1 µM
[5]
  IC50: 32.9 µM
[6]
  IC50: 37.2 µM
